This is a sample that favours compounds with a hit; in the whole collection about 4.6% have one here.
PfM18AAP inh = blocks P. falciparum M18 aspartyl aminopeptidase. 1.2% of 290,000 active. recombinant PfM18AAP, H-Glu-NHMec fluorogenic cleavage. inhibition, % at 7.35 µM;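 active = inhibition above the campaign mean inhibition over all tested compounds plus 3 SD, cut at about 28% in these data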;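 note: 0% = plate median of test compound wells and 100% = 2 mM ZnCl2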
UCH37 DUB inh = inhibitors of human deubiquitinating enzyme UCH37; purified proteasome/UCH37, Ub-AMC cleavage fluorescence; inhibition, % (no concentration beside the values); 0.33% of 330,000 active;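 active = mean inhibition over replicate wells above about 20%, limit read from the data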;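 note: 0% = compound-free wells with enzyme and 100% = wells lacking proteasome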
Target sequence (Q9Y5K5 whole entry, looked up): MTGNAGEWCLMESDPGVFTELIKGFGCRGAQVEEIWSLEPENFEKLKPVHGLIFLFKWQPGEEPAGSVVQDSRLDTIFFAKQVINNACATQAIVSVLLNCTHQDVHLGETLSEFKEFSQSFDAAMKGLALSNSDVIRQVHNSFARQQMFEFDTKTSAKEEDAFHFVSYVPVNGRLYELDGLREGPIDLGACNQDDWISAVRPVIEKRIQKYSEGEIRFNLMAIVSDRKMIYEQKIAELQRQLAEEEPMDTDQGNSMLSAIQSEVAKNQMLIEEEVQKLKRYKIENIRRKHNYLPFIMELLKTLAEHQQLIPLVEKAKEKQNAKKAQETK
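Material: Human UCH37 enzyme supplied as purified proteasome complex | Schedule: 30 min compound-proteasome preincubation then 25 min substrate reaction, room temperature | Detection: AMC fluorescence from Ub-AMC cleavage, excitation 355 nm, emission 460 nm | Benchmarks: Wells without proteasome as full block, compound-free enzyme plus substrate as uninhibited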
FAS TE block = inhibitors of human fatty acid synthase thioesterase domain; inhibition, % at 15 µM; recombinant FAS-TE, OMFH fluorogenic substrate, fluorescence endpoint; 0.67% of 360,000 active;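 active = compounds whose normalised, plate-corrected inhibition of enzyme fluorescence in the single-dose primary screen is 50% or more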;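 note: 0% = DMSO with enzyme and 100% = substrate without enzyme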
ALR H2O2 inh = inhibitors of human sulfhydryl oxidase ALR. P55789. purified ALR, DTT oxidation, H2O2 HRP-luminol luminescence. inhibition, % (concentration not given with the values). 3.8% of 290,000 active. AID 485317;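 active = mean replicate inhibition above about 79%, with every replicate also reaching it, limit read from the data; inconclusive = only one of the two criteria met; inactive = mean below limit and not every replicate reaching it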
HDAC3 inh = human HDAC3 inhibition; O15379; recombinant HDAC3, fluorogenic peptide/trypsin coupled, fluorescence; inhibition, % at 8.3 µM; 0.15% of 320,000 active; in the data active = inhibition above about 26%, passing the limit was not always enough; inconclusive = no clear call, values can overlap the other calls
Rtt109 Vps75 = inhibitors of Candida albicans Rtt109/Vps75 histone acetyltransferase | Q5AAJ8 | purified Rtt109/Vps75, ThioGlo CoA-SH fluorescence, 4 h | inhibition, % at 34.9 µM | 0.16% of 330,000 active | AID 540336;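 active = inhibition of at least 50% in every replicate; inconclusive = best replicate reaches 50% inhibition but some replicates fall short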
Target sequence (Q5AAJ8 whole entry, looked up): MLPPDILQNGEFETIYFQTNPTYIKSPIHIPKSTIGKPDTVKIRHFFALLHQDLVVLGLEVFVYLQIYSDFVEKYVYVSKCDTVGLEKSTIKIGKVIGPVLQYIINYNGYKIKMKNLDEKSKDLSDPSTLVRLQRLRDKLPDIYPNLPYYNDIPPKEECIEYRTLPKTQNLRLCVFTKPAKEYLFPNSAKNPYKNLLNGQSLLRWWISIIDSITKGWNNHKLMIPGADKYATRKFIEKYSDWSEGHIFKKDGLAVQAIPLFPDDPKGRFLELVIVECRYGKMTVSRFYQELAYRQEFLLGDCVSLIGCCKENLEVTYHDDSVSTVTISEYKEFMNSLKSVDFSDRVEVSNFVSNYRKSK
FAS-TE conf = confirmation of human fatty acid synthase thioesterase inhibitors; shares compounds with FAS TE block; recombinant FAS-TE, OMFH fluorogenic substrate, fluorescence; inhibition, % at 15 µM; 45% of 2,300 active; AID 624325;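 active = compounds inhibiting the enzyme by at least 50% at 15 µM in any one of the replicates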;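 note: 0% = enzyme with DMSO only and 100% = wells lacking enzyme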
* hit, by the source's call; ? = inconclusive; nt = no result shown.

SMILES | PfM18AAP inh | UCH37 DUB inh | FAS TE block | ALR H2O2 inh | HDAC3 inh | Rtt109 Vps75 | FAS-TE conf
CN(C(=O)CSc1nnc(Cc2ccccc2F)n1N)C1CCS(=O)(=O)C1 (stereo unspecified) | 1 | 1 | -7 | nt | 1 | 0 | nt
COc1ccccc1N1CCN(c2ccc3c(c2)S(=O)(=O)c2cccc(C(=O)NCc4cccc(F)c4)c2C3=O)CC1 | nt | nt | 64* | nt | nt | nt | 27
Oc1ccc(C=NNC(=S)Nc2cccnc2)c(O)c1 | nt | 1 | nt | nt | nt | nt | nt
O=C(Cn1nc(-c2ccco2)ccc1=O)Nc1cc(C(F)(F)F)ccc1Cl | -8 | -53 | 52* | 2 | 12 | -1 | 73*
CC(C)(C)OC(=O)NCCCC[C@H](NC(=O)c1nc[nH]c1C(=O)NC1CCN(C(=O)OC(C)(C)C)CC1)C(=O)OC(C)(C)C | nt | 4 | 84* | nt | ? | 3 | 59*
O=C(NN=C/C(Cl)=C/c1ccccc1)c1ccncc1 | nt | 10 | nt | nt | nt | nt | nt
CCOC1=C2[C@H](c3ccccc3)N(S(=O)(=O)c3ccc(C)cc3)C(C(C)(C)C)[C@H]2C(C#N)(C#N)C(C#N)(C#N)C1 (stereo partly specified) | nt | nt | 78* | nt | nt | nt | 12
C[C@H]1CN(C2CCCCC2)C(=O)[C@@H]1CC(=O)NCc1ccccc1 | -3 | 0 | -5 | -5 | -8 | 10 | nt
O=[N+]([O-])c1cccc(S(=O)(=O)NN=Cc2ccc3c(c2)OCO3)c1 | nt | 5 | nt | nt | nt | nt | nt
COc1cc2c(C#N)c(N3CCCC3)nc(N)c2c(N)n1 | 5 | -279 | 15 | 58 | -1 | -4 | nt
COc1cc(OC)c(N2CC(C(=O)NCCC3=CCCCC3)CC2=O)cc1Cl (stereo unspecified) | nt | -1 | 61* | -4 | 3 | -17 | 67*
O=C(Nc1cccc(C(F)(F)F)c1)c1cccnc1NCCc1ccccc1 | 0 | -61 | 53* | nt | 18 | -15 | 31
Cc1cc(C)nc(NN=Cc2ccncc2)n1 | nt | 6 | nt | nt | nt | nt | nt
CCC(C)NC(=O)Nc1ccc2c(c1)N(C)C(=O)c1ccccc1S2 (stereo unspecified) | 9 | 5 | 0 | -3 | 4 | 29 | nt
O=C(NC(=S)Nc1ccccc1N1CCCC1)c1ccc(-c2cccc([N+](=O)[O-])c2)o1 | 8 | 7 | 22 | -5 | 8 | 12 | nt
COc1cccc(NC(=S)N2CCc3cc(OC)c(OC)cc3C2COc2ccc3c(C)cc(=O)oc3c2)c1 (stereo unspecified) | -1 | -19 | 58* | -4 | 1 | 0 | 7
COc1ccc(COC(=O)NN=Cc2cccs2)cc1 | nt | 4 | nt | nt | nt | nt | nt
COc1ccccc1N1C(=O)CC(N2CCc3ccccc32)C1=O (stereo unspecified) | -5 | 3 | -10 | 41 | 5 | -4 | nt
Cc1ccc(C(=O)NN=Cc2cc3c(cc2Br)OCO3)s1 | nt | -56 | nt | nt | nt | nt | nt
Cc1nn(-c2ccccc2)c2c1C(c1ccc([N+](=O)[O-])cc1)N1C(=N2)C(=O)Nc2ccccc21 (stereo unspecified) | 3 | 7 | 79* | nt | 6 | -12 | 1
COc1ccc(C(=O)Nc2ccccc2C(=O)NN=Cc2ccncc2)cc1OC | nt | -1 | nt | nt | nt | nt | nt
Cc1c(NC(=O)C(C)OC(=O)c2cc(-c3cccc4ccccc34)nc3ccccc23)c(=O)n(-c2ccccc2)n1C (stereo unspecified) | -5 | -8 | 73* | -9 | -2 | 2 | 16
O=C(Nc1ccccc1N1CCOCC1)c1cc(F)cc(F)c1 | -7 | 1 | 4 | nt | 0 | -2 | nt
O=C(COc1ccc(C=NNC(=O)c2ccccc2O)cc1)Nc1ccccc1 | nt | -269 | nt | nt | nt | nt | nt
O=C(CCCOc1ccc(Cl)cc1Cl)n1nnc2ccccc21 | -2 | 2 | 18 | -3 | 2 | nt | nt
SMILES | PfM18AAP inh | UCH37 DUB inh | FAS TE block | ALR H2O2 inh | HDAC3 inh | Rtt109 Vps75 | FAS-TE conf
CCOC(=O)C1CCN(C(=O)COc2ccc([N+](=O)[O-])cc2)CC1 | -2 | 4 | 59* | -8 | -2 | 3 | 67*
Cc1ccsc1C=NNC(=O)CCc1c(C)n[nH]c1C | nt | 8 | nt | nt | nt | nt | nt
CN(C)S(=O)(=O)c1ccc2c(c1)C(=O)c1cc(S(=O)(=O)N(C)C)ccc1CC2 | nt | 0 | 79* | -7 | 1 | -13 | 94*
Cc1cccc(NC(=O)CSc2nc3c(oc4ccccc43)c(=O)n2-c2ccccc2)c1 | -9 | 5 | 57* | -4 | -4 | 14 | 35*
CCCCCCCC(=O)NN=Cc1ccco1 | nt | 3 | nt | nt | nt | nt | nt
CCCCn1c(=NC(=O)c2ccco2)c(C(=O)OCC)cc2c(=O)n3cccc(C)c3nc21 | 14 | -141 | 56* | nt | -58 | -50 | 27
O=C(O)CCN(CC(=O)c1ccc(Cl)cc1)S(=O)(=O)c1ccc([N+](=O)[O-])cc1 | nt | 6 | 75* | 54 | 0 | 2 | 72*
Cc1oc(N=Cc2ccc(O)cc2O)c(C#N)c1C | nt | 4 | nt | nt | nt | nt | nt
O=C1c2ccc(-c3ccc(F)cc3OCc3ccccc3)cc2S(=O)(=O)c2cccc(C(=O)N3CCCC3)c21 | nt | -2 | 62* | -4 | -6 | -10 | -1
Cc1cc(C(=O)NC(C)CCc2ccccc2)ccc1[N+](=O)[O-] (stereo unspecified) | 2 | 2 | 52* | -29 | 6 | 3 | 23
Cc1ccc(Nc2c(N)c(=O)oc3ccccc23)cc1 | 7 | -2 | 7 | nt | 0 | -2 | nt
O=C(NN=C1CC2CC=CC12)c1ccccc1Cl (stereo unspecified) | nt | 3 | nt | nt | nt | nt | nt
CCN(Cc1ccccc1)c1ccc(/C=N/NC(=O)c2cccc(S(=O)(=O)N3CCOCC3)c2)cc1 | 9 | nt | 82* | 0 | 3 | -11 | 8
CC(=O)Nc1ccc(C(C)=NNc2nc(Nc3cccc4ccccc34)nc(N3CCOCC3)n2)cc1 | nt | 6 | nt | nt | nt | nt | nt
COc1ccc(Nc2cc(C(=O)N3CCc4ccccc4C3)c3ccccc3n2)c(OC)c1 | 1 | -4 | 61* | -6 | 16 | nt | 28
Cc1ccc(CN2CCN(N=Cc3cc(Br)cc(Br)c3O)CC2)cc1 | nt | 5 | nt | nt | nt | nt | nt

Compound activity: PubChem BioAssay, several laboratories
